Positions of bridges follow the written chain, without caps; N, C: chain ends. Non-standard residues stand in square brackets, D forms with d. Residues, ends and D or L forms follow the SMILES beside them. pY = N[C@@H](Cc1ccc(OP(=O)(O)O)cc1)C(=O)O
Key:
[1] = biological target: T1, Growth factor receptor-bound protein 2 (Homo sapiens, UniProt P62993); experiment: Inhibition of Growth factor receptor bound protein 2 SH2 domain binding in plasmon resonance binding assay
Outline: (§1)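 Biotin-DDPSpYVNVQ (SHC phosphopeptide) immobilized on SA5 streptavidin chips at 2 nM. Equilibrium Ru was read 20 s after flow ended and compared with binding without inhibitor to derive IC50. Two experiments on separate chips.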

[2] = biological target: T1, Growth factor receptor-bound protein 2; experiment: (§2) Inhibition of Grb2 SH2 domain binding in MDA-MB-453 human breast carcinoma cell lysates
Outline: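 Lysates of serum-treated MDA-MB-453 cells were made in 1% Triton X-100/PBS with 0.2 mM NaVO4 and incubated 30 min with compound. Grb2 was immunoprecipitated from 5 mg lysate with anti-Grb2 and protein A Sepharose. Proteins were resolved by 8–16% SDS-PAGE, and coprecipitated p185erbB-2 was detected by anti-phosphotyrosine Western blot. Single experiment, equal lysate amounts.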

[3] = biological target: T1, Growth factor receptor-bound protein 2; experiment: Inhibition of Grb2 SH2 domain binding by surface plasmon resonance; outline: as §1
[4] = biological target: T1, Growth factor receptor-bound protein 2; experiment: as §2; details: in the assay text read “cells” for “cell lysates”
[5] = biological target: T1, Growth factor receptor-bound protein 2; experiment: Inhibition of Grb2 SH2 domain binding

T1 sequence (P62993 whole entry, the tested form may be a part): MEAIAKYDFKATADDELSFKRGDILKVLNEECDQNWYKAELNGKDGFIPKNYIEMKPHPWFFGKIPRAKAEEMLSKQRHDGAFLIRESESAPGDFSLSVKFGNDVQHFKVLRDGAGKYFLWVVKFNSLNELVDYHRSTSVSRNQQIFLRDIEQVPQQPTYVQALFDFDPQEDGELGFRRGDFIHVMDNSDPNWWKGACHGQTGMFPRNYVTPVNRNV

Compound CC(=O)N[C@@H](Cc1ccc(C(F)(F)P(=O)(O)O)cc1)C(=O)NC1(C(=O)N[C@@H](CC(N)=O)C(=O)NCCCc2cccc3ccccc23)CCCCC1 has an IC50 [1] of 80 nM and an IC50 [2] of 500 nM.
Compound CC(=O)N[C@@H](Cc1ccc(OP(=O)(O)O)cc1)C(=O)NC1(C(=O)N[C@@H](CC(N)=O)C(=O)NCCCc2cccc3ccccc23)CCCCC1 has an IC50 [3] of 70 nM.
CC(=O)N[C@@H](Cc1ccc(O)cc1)C(=O)NC1(C(=O)N[C@@H](CC(N)=O)C(=O)NCCCc2cccc3ccccc23)CCCCC1 showed an IC50 [4] of over 50000 nM.
In the case of CC(=O)N[C@@H](Cc1ccc(CP(=O)(O)O)cc1)C(=O)NC1(C(=O)N[C@@H](CC(N)=O)C(=O)NCCCc2cccc3ccccc23)CCCCC1, the IC50 [1] is reported as 80 nM and the IC50 [2] is reported as 500 nM.
With CC(=O)N[C@@H](Cc1ccc(OCC(=O)O)c(C(=O)O)c1)C(=O)NC1(C(=O)N[C@@H](CC(N)=O)C(=O)NCCCc2cccc3ccccc23)CCCCC1 the IC50 [1] was 6700 nM.
CC(=O)N[C@@H](Cc1ccc(OP(=O)(O)O)cc1)C(=O)NC1(C(=O)N[C@@H](CC(N)=O)C(=O)NCCCc2c(O)ccc3ccccc23)CCCCC1 gave an IC50 [5] of 11 nM.
CC(=O)N[C@@H](Cc1ccc(OCC(=O)O)c(OCC(=O)O)c1)C(=O)NC1(C(=O)N[C@@H](CC(N)=O)C(=O)NCCCc2cccc3ccccc23)CCCCC1 showed an IC50 [1] of over 100000 nM.
Compound NC(=O)C[C@H](NC(=O)C1(NC(=O)[C@H](Cc2ccc(OCC(=O)O)c(C(=O)O)c2)NC(=O)C(=O)O)CCCCC1)C(=O)NCCCc1cccc2ccccc12 has an IC50 [1] of 1300 nM and an IC50 [2] of 500 nM.
NC(=O)C[C@H](NC(=O)C1(NC(=O)[C@H](Cc2ccc(CP(=O)(O)O)cc2)NC(=O)C(=O)O)CCCCC1)C(=O)NCCCc1cccc2ccccc12 gave an IC50 [2] of 500 nM.
For CC[C@H](C)[C@@H]1NC(=O)[C@H](Cc2ccc(OP(=O)(O)O)cc2)NC(=O)[C@@H](NC(C)=O)CSSC[C@@H](C(N)=O)NC(=O)[C@H](CC(N)=O)NC1=O (Ac-C[pY]INC-NH2; disulfide 1-5), the IC50 [5] was 370 nM.
CC(C)[C@H](NC(=O)[C@H](CC(N)=O)NC(=O)[C@@H](NC(=O)[C@H](Cc1ccc(OP(=O)(O)O)cc1)NC(=O)[C@H](CO)NC(=O)[C@@H]1CCCN1C(=O)[C@H](CC(=O)O)NC(=O)[C@@H](N)CC(=O)O)C(C)C)C(=O)N[C@@H](CCC(N)=O)C(=O)O (H-DDPS[pY]VNVQ-OH) was tested, and the IC50 [5] was 1300 nM.
